Only some compounds are listed: those with a hit (about 4.8% of all), similar ones and a draw of the others.
T cruzi repl: inhibitors of intracellular T. cruzi growth, primary screen, luminescence, NIH3T3 host cells | T. cruzi beta-gal in NIH3T3, 90 h | inhibition, % (no concentration beside the values) | hit rate 1.4% among 300,000 | AID 1885, 2009;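 active = mean inhibition across valid replicates above about 55%, limit read from the data; inconclusive = mean below that limit but half or more replicates reach it; inactive = mean below it, under half of replicates reach it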;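 note: signal also drops with host cell toxicity which is not excluded here; 0% = plate median of DMSO wells and 100% = zero luminescence signal; higher percent means less beta-gal luminescence so fewer parasites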
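compound dosing = single 50 nL compound addition per well in DMSO | material = NIH/3T3 host cells with β-galactosidase reporter T. cruzi | input = 5,000 host fibroblasts per well | timing = ≥90 h infection period, 3 h prior cell attachment | read-out basis = percent inhibition of parasite-derived β-gal signal | detection = GalScreen β-gal luminescence, detergent lysis, 60 min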
Jurkat NFkB inh: inhibitors of induced NF-kB luciferase reporter, primary screen, TCR NF-kB activation inhibitor project, cell-based, luminescence, uHTS. Jurkat, PMA/ionomycin-induced NF-kB luciferase reporter. inhibition, % at 4 µM. hit rate 0.53% among 330,000; in the data active = inhibition above about 50%
HSF-1 act: HSF-1 activators, primary screen, NIH3T3-HGL cells, MG132 stress, luminescence, single point. NIH3T3-HGL HSF-1 luciferase reporter, 8 h; 100% = twice DMSO control signal. activation, % at 9 µM. hit rate 1.7% among 300,000;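 active = mean replicate activation of at least 50% with a set share of replicates each reaching 50%; inconclusive = only one of those two conditions met; inactive = mean below 50% and too few replicates reaching it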;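 note: 0% = median of the neutral control wells and 100% = twice that signal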
HSF1 inhib: HSF1 inhibitors in luciferase reporter cells, primary screen, cell-based, NIH3T3, luminescence | activity change, negative = inhibition, % at 7.5 µM (by protocol) | AID 2098, 2009 | hit rate 0.77% among 300,000 | NIH3T3-HGL HSE-luciferase, MG132-induced, luminescence 8 h; stronger effect = lower value;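 active = more than half of replicate wells show activity change below -50%, luminescence cut by over half; inconclusive = some wells, but at most half, below -50%; inactive = no replicate well below -50%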;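 note: luciferase reports HSF-1 transcriptional activity via heat shock element; 0% = median of DMSO wells and -100% = zero luminescence signal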
697 NFkB inh: inhibitors of PMA/ionomycin-induced NF-kB reporter, 697 cells, primary screen, B-cell NF-kB inhibitor project, cell-based, luminescence, uHTS | 697 B-cell NF-kB luciferase reporter, 16 h | inhibition, % at 4 µM | hit rate 0.33% among 330,000; in the data active = inhibition above about 35%
GPR7 antagonist: GPR7 receptor antagonists, primary screen, cell-based, fluorescence, single concentration | Neuropeptides B/W receptor type 1 (Homo sapiens), P48145 | GPR7-expressing cells, fluorescence antagonist assay | inhibition, % at 4.4 µM | hit rate 1.1% among 290,000 | AID 1861, 2009; in the data active = inhibition above about 16%, passing the limit was not always enough;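 note: cells stimulated with the agonist NPW; 0% = agonist with vehicle and 100% = vehicle without agonist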
Target sequence (P48145 whole entry, looked up): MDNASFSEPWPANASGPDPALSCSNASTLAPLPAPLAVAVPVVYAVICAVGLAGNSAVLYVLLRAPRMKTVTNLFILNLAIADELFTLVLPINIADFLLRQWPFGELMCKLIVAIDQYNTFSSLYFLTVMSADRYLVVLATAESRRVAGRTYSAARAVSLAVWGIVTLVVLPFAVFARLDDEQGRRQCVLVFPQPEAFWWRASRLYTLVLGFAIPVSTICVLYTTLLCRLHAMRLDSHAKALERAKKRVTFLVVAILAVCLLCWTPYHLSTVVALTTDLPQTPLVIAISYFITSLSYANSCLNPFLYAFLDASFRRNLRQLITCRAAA
697 NFkB conf: PMA/ionomycin-induced NF-kB reporter inhibitors, 697 retest, confirmation, B-cell NF-kB inhibitor project, cell-based, luminescence, single concentration; inhibition, % at 4 µM; 697 B-cell NF-kB luciferase, 16 h; AID 449746, 2010; hit rate 35% among 2,000; shares compounds with 697 NFkB inh; in the data active = inhibition mostly above about 28%, no sharp cut-off; inactive = mostly below about 22%
* hit, by the source's call; i = inactive; ? = inconclusive; nt = not tested or not shown.

SMILES | T cruzi repl | Jurkat NFkB inh | HSF-1 act | HSF1 inhib | 697 NFkB inh | GPR7 antagonist | 697 NFkB conf
N#Cc1ccc(C(=O)OCCCc2cc3ccccc3c(=O)o2)cc1 | nt | 4.9 | nt | nt | 16.6 | nt | nt
CCCOc1ccc(N/C=C/C(=O)c2cc(OC)c(OC)c(OC)c2)cc1 | 34.5 | 1.4 | -2.7 | 1.5 | -1.5 | -9.5 | nt
Cc1[nH]c2ccccc2c1C(C[N+](=O)[O-])c1cccc(O)c1 (stereo not given) | 17.9 | 3.5 | -4.0 | 1.0 | -3.1 | 12.1 | nt
Cc1ccc(-c2nn3c(C)nnc3c3ccccc23)cc1S(=O)(=O)N1CCN(CCO)CC1 | 6.8 | -16.4 | 4.2 | 7.3 | 36.6* | -15.9 | 36.5*
CSCC[C@H](NC(=O)c1cccc(S(=O)(=O)N2CCCCC2)c1)c1nc2ccccc2[nH]1 | nt | -10.6 | nt | nt | -17.5 | nt | nt
COc1ccc(N2C(=O)CS/C2=C\[N+](=O)[O-])cc1 | -10.0 | -0.3 | 16.5 | -5.9 | -1.4 | 14.0 | nt
CCOC(=O)c1cc(CC)sc1N1C(=O)CC(Sc2ncccc2C(=O)O)C1=O (stereo not given) | -20.5 | -13.2 | -12.3 | -7.7 | 46.3* | -10.8 | 3.6
CCc1cccc(NC(=O)c2ccc(CNc3c(N4CCCC4)c(=O)c3=O)cc2)c1 | -24.4 | 20.0 | 9.1 | -1.8 | 42.0* | -7.2 | 33.0*
c1ccc(CCNc2nc(-c3cccnc3)cs2)cc1 | 15.6 | -14.9 | 7.9 | 4.0 | -11.8 | 1.2 | nt
CC(C)C[C@@H](C(=O)NC1CC1)N1C(=O)N2CCc3c([nH]c4ccccc34)[C@@]2(C)C1=O | -5.8 | 5.7 | 2.7 | 2.7 | 7.4 | -2.4 | nt
CCC(C)NC(=O)c1ccc(-n2c(=S)[nH]c3ccccc3c2=O)cc1 (stereo not given) | -5.7 | 14.3 | 6.9 | -3.7 | 40.6* | -1.6 | 0.6
Cn1c(=N)n(CC(=O)c2ccc(Br)cc2)c2ccccc21 | 0.1 | -91.6 | 3.2 | 1.4 | -344.3 | nt | -283.2
Cc1c(NC(=O)c2cc(-c3cccs3)nc3ccccc23)c(=O)n(-c2ccccc2)n1C | -45.8 | 30.9 | -34.0 | -32.2 | 39.1* | -13.7 | 20.1
CCCn1c(N)c(N(CCOC)C(=O)CSc2cc(C)c3cccc(C)c3n2)c(=O)[nH]c1=O | nt | -16.5 | nt | nt | 5.5 | nt | nt
CCn1ccnc1CNCc1cn(-c2cc(C)ccc2C)nc1-c1ccccc1 | 7.8 | 19.1 | 12.9 | -4.4 | 8.4 | -5.3 | nt
C=C1C(=O)C=C[C@]2(C)C[C@@H]3OC(=O)[C@](C)(O)[C@H]3C[C@@H]12 | -40.4 | 42.3 | 36.6 | 18.9 | -314.2 | nt | -198.2
CCN(CC(=O)Nc1c(F)cccc1F)C(=O)c1cc([N+](=O)[O-])ccc1N1CCCCC1 | 6.9 | 5.4 | -4.5 | 1.8 | 35.3* | nt | 43.7*
CC(O)CNc1nc2sc3c(c2c(=O)n1Cc1ccco1)CCCCC3 (stereo not given) | 3.3 | -14.6 | -36.8 | -23.8 | -22.8 | -3.3 | nt
Cc1ccoc1C(=O)N1CCCC(CCC(=O)N2CCN(c3ccccn3)CC2)C1 (stereo not given) | 22.2 | -6.8 | 0.2 | 3.7 | 14.5 | -6.9 | nt
CN(C)CCCN=Cc1c(-c2ccccc2)[nH]n(-c2nc3ccccc3s2)c1=O | 12.1 | 13.4 | -23.8 | -23.5 | 42.0* | -8.7 | 43.8*
COc1ccc(/C=N\NC(=O)c2ccc(F)cc2)cc1COc1cc(F)ccc1[N+](=O)[O-] | 27.2 | 17.6 | -10.9 | 5.7 | -0.3 | -3.5 | nt
CCN(C(=O)c1cccs1)C1CCS(=O)(=O)C1 (stereo not given) | 0.5 | -10.8 | 3.1 | 2.3 | -7.2 | nt | nt
C=CCCCCCCCCc1nc(SCC(=O)O)n[nH]1 | -10.6 | -14.0 | -9.7 | -3.1 | 8.3 | -11.9 | nt
C#CC[N+](C)(C)CC#Cc1ccccc1 | 11.7 | 1.7 | nt | nt | -5.7 | -5.9 | nt
O=C(Nc1ccccc1Cl)N1CCN(c2ccc3nnc(-c4ccc(F)cc4)n3n2)CC1 | 32.1 | 18.1 | 25.5 | 5.0 | 36.3* | -12.3 | 16.6
SMILES | T cruzi repl | Jurkat NFkB inh | HSF-1 act | HSF1 inhib | 697 NFkB inh | GPR7 antagonist | 697 NFkB conf
Cc1ccc(S(=O)(=O)n2ccc3c(OCCOCCSCC(NC(=O)OC(C)(C)C)C(=O)O)cccc32)cc1 (stereo not given) | 7.5 | -10.2 | -3.1 | 2.2 | -6.8 | 12.1 | nt
Fc1ccc(C(c2nnnn2Cc2ccco2)N2CCN(C3CCCCC3)CC2)cc1 (stereo not given) | -15.4 | -2.3 | 1.4 | -5.5 | 35.6* | 18.7 | -0.3
OCCC1CN(Cc2cc(F)ccc2F)CCN1CCCc1ccccc1 (stereo not given) | 18.4 | -2.8 | -2.8 | 8.4 | -22.9 | -3.2 | nt
O=C(Nc1ccccc1N1CCOCC1)c1ccc([N+](=O)[O-])o1 | 34.1 | 25.1 | -7.6 | -2.0 | -7.1 | -4.1 | nt
CC(=Nc1ccccc1)C1=C(O)CC(C)(C)CC1=O | -10.6 | -5.2 | 14.3 | -1.0 | 11.2 | -6.0 | nt
Fc1ccc(-c2noc(-c3ccc4c(c3)CCO4)n2)cc1 | -1.2 | -132.0 | 15.4 | -5.0 | -308.1 | 2.2 | -268.1
CCC(=O)N1c2ccccc2C(N(C(C)=O)c2ccccc2)CC1C (stereo not given) | 1.2 | 11.6 | 19.0 | 13.0 | 37.3* | 3.8 | 45.0*
Cc1ccccc1NC(=S)N(CCc1c(C)[nH]c2ccc(F)cc12)Cc1cccnc1 | 51.4 | 1.0 | 20.0 | -0.2 | 18.4 | 6.3 | nt
Cc1ccn(CCNC(=O)C2CCC(=O)N(CCc3ccc(Cl)cc3)C2)n1 (stereo not given) | -5.6 | 10.0 | 4.2 | -5.3 | 5.7 | -7.8 | nt
O=C(CSc1nc2ccccc2c(=O)n1Cc1ccc(Cl)cc1)NCc1cccs1 | 17.3 | -1.6 | -3.5 | -3.9 | 0.6 | 2.1 | nt
COc1cc(OC)cc(-c2nnc(Nc3nc4c(F)cccc4s3)o2)c1 | -23.3 | 6.5 | -19.7 | -11.4 | 39.1* | 8.5 | 28.1
CCC(C)[C@H]1CNCCN1CCC12CC3CC(CC(C3)C1)C2 (stereo not given in full) | nt | -20.2 | nt | nt | -23.8 | nt | nt
O=C(Nc1ccccc1Oc1ccccc1)C1=COCCO1 | -4.9 | 10.0 | -13.6 | 0.2 | -6.8 | -20.3 | nt
C=CCc1cccc(/C=N/NC(=O)C(C)Nc2ccc(C)cc2)c1O (stereo not given) | 49.3 | 3.1 | 15.5 | 5.5 | 7.4 | -6.0 | nt
COc1ccc2c(c1OC)C(=O)OC2Nc1ccccn1 (stereo not given) | -2.7 | 22.6 | 0.7 | -2.5 | 35.5* | -5.5 | 5.8
COC(=O)C1=C(C)N(c2ccc(Cl)cc2)/C(=C/c2ccc(O)cc2)C1=O | -6.5 | 16.1 | 12.8 | -1.1 | 35.7* | -4.8 | 28.8
CCN(c1ccccc1)S(=O)(=O)c1ccc(Cl)c(C(=O)N2CCCC2)c1 | nt | 0.3 | nt | nt | 18.8 | nt | nt
Cc1cc(OC(=O)c2ccccc2Cl)cc(=O)n1C | -1.8 | 10.0 | 9.3 | -3.2 | 39.1* | -13.2 | 47.5*
